From ChEMBL document CHEMBL1131080, “Structure-based design and synthesis of high affinity tripeptide ligands of the Grb2-SH2 domain” (J Med Chem, 1998) come the findings set out here.

Experiment [1] deals with T1, Growth factor receptor-bound protein 2 (Homo sapiens, UniProt P62993). In words: Inhibition of Grb2-SH2 domain binding to phospho-EGF receptor intracellular C-terminal domain. The experiment is classed as biochemical. The method, boiled down: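 Phosphorylated MBP-EGFR C-terminal domain (residues 976–1210, expressed in E. coli) is immobilized on plates and incubated with GST/Grb2-SH2 in the presence of phosphopeptide or buffer. Bound SH2 is detected with rabbit anti-GST and HRP anti-rabbit antibody, using TMB substrate read at 655 nm. Inhibition is the % absorbance reduction versus no inhibitor; IC50 comes from nonlinear regression.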

Experiment [2] deals with T1, Growth factor receptor-bound protein 2. Put plainly: Inhibition of Grb2 SH2 domain binding to biotinylated phosphopeptide. The method, boiled down: (§1)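 Competition ELISA. Biotinylated phosphopeptide (10 ng/mL in 50 mM Tris, pH 7.5) is captured overnight at 4 °C on streptavidin-coated plates. Wells then receive GST-SH2 fusion (Grb2 3.2 ng/mL, Lck 3.2 ng/mL, p85 N-terminal 0.7 ng/mL) with varying unlabeled peptide or buffer, in TBS/0.1% Tween. Detection is rabbit anti-GST, then peroxidase anti-rabbit IgG with TMB. IC50 comes from nonlinear regression of % absorbance reduction.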

Experiment [3] addresses Tyrosine-protein kinase Lck (Homo sapiens, UniProt P06239). In words: Inhibition of p56lck SH2 domain binding to biotinylated phosphopeptide. The procedure, abridged: as §1
Experiment [4] is described as follows: Inhibition of p85 SH2 domain binding to biotinylated phosphopeptide. The procedure, abridged: as §1

T1 sequence (P62993 whole entry, the tested form may be a part): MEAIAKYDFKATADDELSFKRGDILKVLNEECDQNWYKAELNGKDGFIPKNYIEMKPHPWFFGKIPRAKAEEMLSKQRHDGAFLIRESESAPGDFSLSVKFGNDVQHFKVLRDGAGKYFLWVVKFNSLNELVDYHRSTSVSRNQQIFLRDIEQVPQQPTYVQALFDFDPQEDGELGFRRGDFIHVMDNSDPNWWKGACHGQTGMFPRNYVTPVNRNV
Tyrosine-protein kinase Lck, sequence (P06239 whole entry, the tested form may be a part): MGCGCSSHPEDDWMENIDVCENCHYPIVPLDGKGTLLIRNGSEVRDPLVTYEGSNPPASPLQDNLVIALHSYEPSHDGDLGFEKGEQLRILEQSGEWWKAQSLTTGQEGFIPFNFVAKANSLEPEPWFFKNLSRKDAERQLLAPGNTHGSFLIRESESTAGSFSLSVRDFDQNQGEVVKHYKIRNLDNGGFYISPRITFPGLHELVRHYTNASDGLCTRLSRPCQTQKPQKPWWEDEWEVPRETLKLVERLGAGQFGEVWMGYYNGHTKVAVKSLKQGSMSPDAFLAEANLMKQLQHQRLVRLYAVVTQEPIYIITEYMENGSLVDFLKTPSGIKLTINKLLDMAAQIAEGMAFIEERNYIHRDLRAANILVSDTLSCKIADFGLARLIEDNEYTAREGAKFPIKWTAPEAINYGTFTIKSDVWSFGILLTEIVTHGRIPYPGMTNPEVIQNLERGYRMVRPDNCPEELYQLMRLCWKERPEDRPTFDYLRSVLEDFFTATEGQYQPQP

What is called IC50 is the point on the concentration scale where inhibition reaches its midpoint. Low readings indicate higher potency, high ones lower potency. In experiment [1], `CC[C@H](C)[C@H](NC(=O)[C@@H](N)Cc1ccc(OP(=O)(OC(C)=O)OC(C)=O)cc1)C(=O)N[C@@H](CC(N)=O)C(=O)O` came in with an IC50 of 8900 nM.
On to `CCCCC(CC)CNC(=O)C[C@H](NC(=O)[C@@H](NC(=O)[C@@H](N)Cc1ccc(OP(=O)(OC(C)=O)OC(C)=O)cc1)[C@@H](C)CC)C(=O)O` (stereo not given in full), for which, in experiment [1], the IC50 is 1600 nM.
In turn, `CC[C@H](C)[C@H](NC(=O)[C@@H](N)Cc1ccc(OP(=O)(OC(C)=O)OC(C)=O)cc1)C(=O)N[C@@H](CC(=O)NCCCc1ccccc1)C(=O)O` displayed an IC50 in experiment [1] of 2300 nM.
Still for that read-out and setting: the same measure for `CC[C@H](C)[C@H](NC(=O)[C@@H](N)Cc1ccc(OP(=O)(OC(C)=O)OC(C)=O)cc1)C(=O)N[C@@H](CC(=O)NCCCc1ccc(Cl)cc1Cl)C(=O)O`: 1500 nM.
On the same count and under the same terms, the same measure for `CC[C@H](C)[C@H](NC(=O)[C@@H](N)Cc1ccc(OP(=O)(OC(C)=O)OC(C)=O)cc1)C(=O)N[C@@H](CC(=O)NCCC(C)C)C(=O)O`: 3100 nM; for `CC[C@H](C)[C@H](NC(=O)[C@@H](N)Cc1ccc(OP(=O)(OC(C)=O)OC(C)=O)cc1)C(=O)N[C@@H](CC(=O)NCC(C)C)C(=O)O`: 3200 nM.
As to `CC[C@H](C)[C@H](NC(=O)[C@@H](N)Cc1ccc(OP(=O)(OC(C)=O)OC(C)=O)cc1)C(=O)N[C@@H](CC(=O)NCCCc1cccc2ccccc12)C(=O)O`, the half-inhibitory concentration (IC50) in experiment [2] is 580 nM; in experiment [3], over 10000 nM; in experiment [4], over 10000 nM; in experiment [1], 330 nM.
